Data from ChEMBL document CHEMBL1149323, “Synthesis and evaluation of dihydropyrroloquinolines that selectively antagonize P-glycoprotein” (J Med Chem, 2004).

Legend:
[1] = Reversal index is the ratio of IC50 in the absence of modulator to that of presence of modulator when combined with vincristine (nM) in MCF-7 cell line; assay type: functional, MCF7
In short: (§1)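 Cells treated in triplicate for 48 h with graded cytotoxic drug, with or without modulator. Survival quantified by sulforhodamine B absorbance at 570 nm. IC50 of the cytotoxic drug derived with and without modulator; reversal index = IC50 without modulator / IC50 with modulator.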

[2] = Reversal index is the ratio of IC50 in the absence of modulator to that of presence of modulator when combined with taxol (nM) in NCI/ADR cell line; assay type: functional; in short: as §1
Mus musculus [3] = test: In vivo tumor growth inhibition in mice when […] at a day 1; assay type: functional
In short: (§2)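 Balb/c female mice, 6–8 weeks old, with 10^6 JC murine mammary adenocarcinoma cells injected subcutaneously in the right hind quarter. Treatment began once tumors were palpable (day 1), five mice per group. Dosing on days 1, 5 and 9: 100 mg/kg i.p. PGP-4008·HCl with or without 5 mg/kg doxorubicin. Caliper volumes calculated as (L×W²)/2 through day 15; unpaired t-test with Welch correction.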

MCF-7 (Homo sapiens) = test: Toxicity against MCF-7 cells
[4] = Maximum concentration in plasma was determined after intraperitoneal administration of 100 mg/kg in mice; assay type: ADME, organism-based; set-up: dose 100 mg/kg, route intraperitoneal; details: mouse, ip
In short: (§3)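 Female Swiss-Webster mice, 6–8 weeks old, given 100 mg/kg PGP-4008·HCl intraperitoneally. Blood taken by intracardiac puncture under anesthesia at 1–240 min, three animals per time point. Samples precipitated with ice-cold acetonitrile with 2-naphthol internal standard, then HPLC read at 254 nm against a standard curve. Two-compartment model fit.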

Mus musculus [5] = test: The second majority of the volume of distribution after intraperitoneal administration of 100 mg/kg in mice; assay type: ADME, organism-based; set-up: dose 100 mg/kg, route intraperitoneal; details: in vivo, ip; in short: as §3
[6] = Reversal index is the ratio of IC50 in the absence of modulator to that of presence of modulator when combined with vincristine (nM) in P388/ADR cell line; assay type: functional; in short: as §1
Mus musculus [7] = test: Volume of distribution after intraperitoneal administration of 100 mg/kg in mice; assay type: ADME, organism-based; set-up: dose 100 mg/kg, route intraperitoneal; details: in vivo, ip; in short: as §3
[8] = Reversal index is the ratio of IC50 in the absence of modulator to that of presence of modulator when combined with vinblastine (nM) in MCF-7 cell line; assay type: functional, MCF7; in short: as §1
[9] = Reversal index is the ratio of IC50 in the absence of modulator to that of presence of modulator when combined with 5-Fluorouracil (uM) in T24 cell line; assay type: functional, T-24; in short: as §1
Mus musculus [10] = test: In vivo tumor growth inhibition in mice when administered subcutaneously at a day 5; assay type: functional; details: in the assay text read “intraperitoneally” for “subcutaneously”; in short: as §2
[11] = Reversal index is the ratio of IC50 in the absence of modulator to that of presence of modulator when combined with cisplatin (uM) in P388/ADR cell line; assay type: functional; in short: as §1
Mus musculus [12] = test: In vivo tumor growth inhibition in mice when […] at a day 15; assay type: functional; in short: as §2
[13] = Reversal index is the ratio of IC50 in the absence of modulator to that of presence of modulator when combined with doxorubicin (uM) in P388/ADR cell line
[14] = Reversal index is the ratio of IC50 in the absence of modulator to that of presence of modulator when combined with taxol (nM) in T24 cell line; assay type: functional, T-24; in short: as §1
[15] = Reversal index is the ratio of IC50 in the absence of modulator to that of presence of modulator when combined with vinblastine (nM) in MCF-7/VP cell line; assay type: functional; in short: as §1
Mus musculus [16] = test: In vivo tumor growth inhibition in mice when administered […] at a day 12; assay type: functional; in short: as §2
[17] = Plasma clearance rate after intraperitoneal administration of 100 mg/kg in mice; assay type: ADME, organism-based; set-up: dose 100 mg/kg, route intraperitoneal; details: mouse, ip, read-out: Clp (converted); in short: as §3
[18] = Compound was evaluated for broad range of antagonistic activity against multi drug resistance-related protein (MRP) value expressed as IC20; assay type: functional; set-up: unit not given here
[19] = Reversal index is the ratio of IC50 in the absence of modulator to that of presence of modulator when combined with vincristine (nM) in NCI/ADR cell line; assay type: functional; in short: as §1
[20] = Reversal index is the ratio of IC50 in the absence of modulator to that of presence of modulator when combined with 5-fluorouracil (uM) in NCI/ADR cell line; assay type: functional; in short: as §1
[21] = Reversal index is the ratio of IC50 in the absence of modulator to that of presence of modulator when combined with vinblastine (nM) in NCI/ADR cell line; assay type: functional; in short: as §1
[22] = Reversal index is the ratio of IC50 in the absence of modulator to that of presence of modulator when combined with vinblastine (nM) in T24 cell line; assay type: functional, T-24; in short: as §1
[23] = Reversal index is the ratio of IC50 in the absence of modulator to that of presence of modulator when combined with vincristine (nM) in T24 cell line; assay type: functional, T-24; in short: as §1
[24] = Reversal index is the ratio of IC50 in the absence of modulator to that of presence of modulator when combined with taxol (nM) in MCF-7/VP cell line; assay type: functional; in short: as §1
[25] = molecular target: ATP-dependent translocase ABCB1 (Homo sapiens, UniProt P08183); test: Compound was evaluated for broad range of antagonistic activity against P-glycoprotein (Pgp) value expressed as IC20; assay type: functional
Sequence of ATP-dependent translocase ABCB1 (P08183 whole entry): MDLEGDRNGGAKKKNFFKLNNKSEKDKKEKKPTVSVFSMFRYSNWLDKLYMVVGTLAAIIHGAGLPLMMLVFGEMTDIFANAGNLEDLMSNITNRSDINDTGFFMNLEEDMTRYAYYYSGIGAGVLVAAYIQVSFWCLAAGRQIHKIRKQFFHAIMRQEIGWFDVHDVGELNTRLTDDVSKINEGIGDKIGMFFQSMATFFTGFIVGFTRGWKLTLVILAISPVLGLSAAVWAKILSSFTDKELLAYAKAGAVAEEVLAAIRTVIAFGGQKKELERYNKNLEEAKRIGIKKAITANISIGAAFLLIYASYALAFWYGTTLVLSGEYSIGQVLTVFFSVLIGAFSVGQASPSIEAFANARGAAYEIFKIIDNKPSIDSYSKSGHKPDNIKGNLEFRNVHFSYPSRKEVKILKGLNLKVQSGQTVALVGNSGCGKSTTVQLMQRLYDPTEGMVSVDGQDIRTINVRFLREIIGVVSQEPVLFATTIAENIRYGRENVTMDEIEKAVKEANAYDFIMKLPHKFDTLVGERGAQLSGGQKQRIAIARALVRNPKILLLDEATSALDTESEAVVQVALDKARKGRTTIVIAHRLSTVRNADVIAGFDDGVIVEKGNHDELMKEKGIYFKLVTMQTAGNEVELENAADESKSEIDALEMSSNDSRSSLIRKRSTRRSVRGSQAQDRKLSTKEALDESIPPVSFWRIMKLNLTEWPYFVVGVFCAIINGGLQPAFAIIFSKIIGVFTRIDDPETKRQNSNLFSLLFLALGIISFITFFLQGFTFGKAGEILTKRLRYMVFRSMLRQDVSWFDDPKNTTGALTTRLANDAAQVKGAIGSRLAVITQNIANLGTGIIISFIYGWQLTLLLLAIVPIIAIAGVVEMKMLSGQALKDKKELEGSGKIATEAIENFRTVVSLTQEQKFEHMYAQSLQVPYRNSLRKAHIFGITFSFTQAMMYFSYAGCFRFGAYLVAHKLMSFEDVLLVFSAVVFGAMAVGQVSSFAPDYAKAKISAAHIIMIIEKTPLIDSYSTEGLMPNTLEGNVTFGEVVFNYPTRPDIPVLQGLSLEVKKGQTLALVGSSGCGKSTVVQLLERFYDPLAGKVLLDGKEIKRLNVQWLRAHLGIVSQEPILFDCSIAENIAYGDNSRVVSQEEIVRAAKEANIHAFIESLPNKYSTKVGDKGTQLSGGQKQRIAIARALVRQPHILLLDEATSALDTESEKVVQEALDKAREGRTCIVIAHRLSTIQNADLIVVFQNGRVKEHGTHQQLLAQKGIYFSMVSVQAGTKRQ

[26] = Reversal index is the ratio of IC50 in the absence of modulator to that of presence of modulator when combined with cisplatin (uM) in T24 cell line; assay type: functional, T-24; in short: as §1
[27] = Reversal index is the ratio of IC50 in the absence of modulator to that of presence of modulator when combined with vinblastine (nM) in P388/ADR cell line; assay type: functional; in short: as §1
Mus musculus [28] = test: AUMC after intraperitoneal administration of 100 mg/kg in mice; assay type: ADME, organism-based; set-up: dose 100 mg/kg, route intraperitoneal; details: in vivo, ip; in short: as §3
[29] = Reversal index is the ratio of IC50 in the absence of modulator to that of presence of modulator when combined with cisplatin (uM) in NCI/ADR cell line; assay type: functional; in short: as §1
Mus musculus [30] = test: Volume of the first compartment after intraperitoneal administration of 100 mg/kg in mice; details: in vivo, ip
[31] = Reversal index is the ratio of IC50 in the absence of modulator to that of presence of modulator when combined with taxol (nM) in MCF-7 cell line; assay type: functional, MCF7; in short: as §1
[32] = Reversal index is the ratio of IC50 in the absence of modulator to that of presence of modulator when combined with 5-fluorouracil (uM) in P388/ADR cell line; assay type: functional; in short: as §1
Mus musculus [33] = test: In vivo tumor growth inhibition in mice when administered […] at a day 9; assay type: functional; in short: as §2
[34] = Reversal index is the ratio of IC50 in the absence of modulator to that of presence of modulator when combined with taxol (nM) in P388/ADR cell line
[35] = Reversal index is the ratio of IC50 in the absence of modulator to that of presence of modulator when combined with vincristine (nM) in MCF-7/VP cell line; assay type: functional; in short: as §1
[36] = Reversal index is the ratio of IC50 in the absence of modulator to that of presence of modulator when combined with cisplatin (uM) in MCF-7/VP cell line; assay type: functional; in short: as §1
[37] = Reversal index is the ratio of IC50 in the absence of modulator to that of presence of modulator when combined with cisplatin (uM) in MCF-7 cell line; assay type: functional, MCF7; in short: as §1
[38] = Reversal index is the ratio of IC50 in the absence of modulator to that of presence of modulator when combined with 5-Fluorouracil (uM) in MCF-7 cell line; assay type: functional, MCF7; in short: as §1
[39] = Reversal index is the ratio of IC50 in the absence of modulator to that of presence of modulator when combined with 5-fluorouracil (uM) in MCF-7/VP cell line; assay type: functional; in short: as §1

Structure (SMILES) | RI [1] | RI [2] | RI [6] | RI [8] | RI [9] | RI [11] | RI [13] | RI [14] | RI [15] | RI [19] | RI [20] | RI [21] | RI [22] | RI [23] | RI [24] | RI [26] | RI [27] | RI [29] | RI [31] | RI [32] | further results
O=C(Cc1ccccc1)Nc1c2c(nc3ccccc13)N(Cc1ccccc1)CC2 | 0.9 | 70 | 30 | 1.8 | 2.6 | 1.9 | 200 | 1.2 | 1.3 | 18 | 1 | 35 | 3.8 | 1.5 | 0.8 | 1.1 | 63 | 1.2 | 0.9 | 0.7 | Tumor volume (Mus musculus [3]): 380 mm**3; Toxicity (MCF-7 (Homo sapiens)): 13 µM; Cmax [4]: 197 µg/mL; V2 (Mus musculus [5]): 40.5 mL; Vdss (Mus musculus [7]): 43 mL; Tumor volume (Mus musculus [10]): 470 mm**3; Tumor volume (Mus musculus [12]): 2000 mm**3; Tumor volume (Mus musculus [16]): 1280 mm**3; CL/F [17]: 1.34 mL/min; Activity [18]: 0.7; Activity [25]: 10.7; AUMC (Mus musculus [28]): 9.4 µg·h²/mL; V1 (Mus musculus [30]): 2.3 mL; Tumor volume (Mus musculus [33]): 1030 mm**3; RI [34]: 202; RI [35]: 1; RI [36]: 0.8
COc1ccc(CCN(C)CCCC(C#N)(c2ccc(OC)c(OC)c2)C(C)C)cc1OC (configuration not stated) | 4.6 | 106 | 112 | 1.2 | 1.6 | 2 | 1000 | 1.6 | 2.4 | 50 | 0.9 | 173 | 2.7 | 3.7 | 1.1 | 1 | 61 | 1.1 | 1.1 | 0.7 | RI [37]: 1.1; RI [38]: 0.9; RI [35]: 15; RI [39]: 0.9; RI [36]: 0.8
